Reference: publication PMC3232455 (Molecular therapy : the journal of the American Society of …, 2011)

Tests used:
HeLa and glioma cells = conditions: cited from earlier work
CLL cells = assay: MTT cell viability assay in primary CLL samples; format: cell-based, human; conditions: six fresh primary CLL patient samples, 24 hours with 0-20 μM peptide
Method in brief: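 Human PBMCs isolated from fresh patient blood by density centrifugation and kept in RPMI 1640 with 10% FBS and penicillin/streptomycin. Seeded at 3 × 10^5 cells/well with 0–20 µmol/l unlabelled test peptide under tissue-culture conditions, then MTT read-out. Viability expressed as percentage of untreated controls.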

Substance	Cell uptake and distribution (in words) (HeLa and glioma cells)	Cell viability (in words) (CLL cells)
FFLIPKG-R8	diffusely label the cytoplasm within five minutes	
NH2-asrslhslaG-Ahx-rrrrrrrrGC-COOH [asr-a-r8]		no loss of viability
